The values that follow come from article PMC9931008 (Journal of Food and Drug Analysis, 2022).

Where two headings read alike, the source gives them in different places.

Data set [1] has as its system nifedipine oxidation (NFO) activity. In kind it is in vitro ADME, rat. The note with it: rat, probe nifedipine; for IC50: rat hepatic (liver) microsomes, IC50, NFO activity, Liver, ingredient, 10-min NADPH-fortified pre-incubation; for inhibition at 100 µM: rat hepatic and intestinal microsomes.
The conditions of data set [2]: cited from earlier work; for Cmax: read-out: Cmax levels of plasma, rats orally treated with a single dose of 8 g/kg lyophilized SMS.
For data set [3] the following is noted: rat plasma; nifedipine 3 mg/kg oral; control group (water).
For data set [4], the system named is nifedipine oxidation (NFO) activities in rat hepatic microsomes. In kind it is in vitro ADME. The note with it: read-out: IC50, NFO activity, Liver; ingredient; 10-min NADPH-fortified pre-incubation.
For data set [5], the system named is nifedipine oxidation (NFO) activities in rat intestinal microsomes. In kind it is in vitro ADME. To be noted: read-out: IC50, NFO activity, Intestine; ingredient; 10-min NADPH-fortified pre-incubation.
For data set [6], the target named is T1, human CYP3A4 (Homo sapiens, UniProt P08684, S18F). In kind it is in vitro ADME. To be noted: for Ratio IC50(+)/IC50(−): IC50 shift after 10-min pre-incubation; for IC50: NFO activity; for Predicted threshold of unbound inhibitor concentration causing a 2-fold AUC increase: high-throughput method from IC50 values.
Data set [7] deals with T1, human CYP3A4. As to the kind of experiment: Time-dependent inactivation kinetics of human CYP3A4. In kind it is in vitro ADME. The procedure, abridged: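 Recombinant CYP3A4 was pre-incubated with NADPH and test compound (DMSO vehicle) for varying times, and residual NFO was measured. K_app is the slope of ln % remaining activity versus time. k_inact and K_I came from nonlinear fit of K_app = k_inact·I/(I+K_I), with double-reciprocal starting values. The partition ratio came from titrating remaining activity after 30-min incubation against inhibitor:CYP3A4 molar ratio. […] Means of three determinations.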

Data set [8] has as its target T1, human CYP3A4. As to the kind of experiment: Dialysis experiment, remaining NFO activity. In kind it is in vitro ADME. The note with it: 30-min NADPH-fortified pre-incubation. The procedure, abridged: (§1)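 E. coli membranes co-expressing human CYP3A4 and CPR (20 nM) were incubated 30 min at 37 °C with 3–20 μM test compound and an NADPH-generating system (pH 7.4), with DMSO vehicle controls. They were dialysed (10 kDa) at 4 °C against phosphate/0.1 mM EDTA with three 30-min buffer changes. […] Means of three determinations.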

The target of data set [9] is T2, NADPH-P450 reductase (CPR) (Homo sapiens, UniProt P16435).
T2 sequence (P16435 1-677): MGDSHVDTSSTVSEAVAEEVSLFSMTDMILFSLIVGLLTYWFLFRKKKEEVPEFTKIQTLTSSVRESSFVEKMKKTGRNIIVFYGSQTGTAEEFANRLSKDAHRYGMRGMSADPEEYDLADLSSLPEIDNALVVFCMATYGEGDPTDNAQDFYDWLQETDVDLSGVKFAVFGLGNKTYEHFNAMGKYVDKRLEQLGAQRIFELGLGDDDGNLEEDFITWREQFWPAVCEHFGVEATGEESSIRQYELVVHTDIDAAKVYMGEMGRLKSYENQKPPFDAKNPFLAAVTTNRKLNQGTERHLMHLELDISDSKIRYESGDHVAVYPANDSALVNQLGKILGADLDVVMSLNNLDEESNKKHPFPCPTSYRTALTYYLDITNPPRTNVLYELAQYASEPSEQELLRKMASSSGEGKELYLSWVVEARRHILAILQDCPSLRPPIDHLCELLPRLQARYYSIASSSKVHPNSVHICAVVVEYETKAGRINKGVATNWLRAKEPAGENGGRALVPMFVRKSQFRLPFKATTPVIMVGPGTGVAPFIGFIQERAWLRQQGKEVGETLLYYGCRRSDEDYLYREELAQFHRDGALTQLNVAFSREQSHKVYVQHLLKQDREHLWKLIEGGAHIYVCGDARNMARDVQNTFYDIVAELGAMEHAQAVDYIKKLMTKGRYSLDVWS
The experiment in a line: Dialysis experiment, CPR activity. In kind it is in vitro ADME. To be noted: recombinant CYP3A4 system. The procedure, abridged: as §1

A short description of data set [10]: Literature pharmacokinetics of herbal ingredients in rats. In kind it is in vivo. To be noted: SMS once daily, estimated from half-life.
The mark [11] stands for this setting: linear regression of double reciprocal plots (r = 0.97).
[12] abbreviates: nonlinear regression analysis (r = 0.98).
The mark [13] stands for this setting: IC50(+), 10-min NADPH-fortified pre-incubation.
The mark [14] stands for this setting: IC50(−), without pre-incubation.
Setting [15] is: rats treated with 8 g/kg lyophilized SMS.

In [1], `COc1cc(C[C@H]2C(=O)OC[C@@H]2Cc2ccc(OC)c(OC)c2)ccc1O` [Arctigenin] yielded an IC50 of more than 100 µM and an inhibition at 100 µM not above 50%.

`CC(C)=CCC/C(C)=C/COc1c2ccoc2cc2oc(=O)ccc12` [Bergamottin, bergamottin, reference compound]: the tmax in data set [2] (rats) is listed as 0.5 h.

As to `COC(=O)c1c(C)nc(C)c(C(=O)OC)c1-c1ccccc1[N+](=O)[O-]` [Dehydronifedipine], in data set [3], the “AUC0−t of dehydronifedipine” value was determined as 100 ± 10 ng·h/mL, the “AUC0−∞ of dehydronifedipine” value turned out to be 130 ± 10 ng·h/mL, the Cmax of dehydronifedipine stood at 40 ± 10 ng/mL and the t1/2 of dehydronifedipine is on record as 2.36 ± 0.33 h. The molecule also had a tmax of dehydronifedipine in data set [3] of 0.54 ± 0.10 h.

The molecule `CC(C)=CCC[C@](C)(O[C@@H]1O[C@H](CO[C@@H]2O[C@H](CO)[C@@H](O)[C@H](O)[C@H]2O)[C@@H](O)[C@H](O)[C@H]1O)[C@H]1CC[C@]2(C)[C@@H]1[C@H](O)C[C@@H]1[C@@]3(C)CC[C@H](O[C@@H]4O[C@H](CO)[C@@H](O)[C@H](O)[C@H]4O[C@@H]4O[C@H](CO)[C@@H](O)[C@H](O)[C@H]4O)C(C)(C)[C@@H]3CC[C@]12C` [Ginsenoside Rb1, ginsenoside Rb1] displayed an IC50 in data set [1] of more than 100 µM.

With `CC(C)=CCC[C@](C)(O[C@@H]1O[C@H](CO)[C@@H](O)[C@H](O)[C@H]1O)[C@H]1CC[C@]2(C)[C@@H]1[C@H](O)C[C@@H]1[C@@]3(C)CC[C@H](O[C@@H]4O[C@H](CO)[C@@H](O)[C@H](O)[C@H]4O[C@@H]4O[C@H](CO)[C@@H](O)[C@H](O)[C@H]4O)C(C)(C)[C@@H]3CC[C@]12C` [Ginsenoside Rd, ginsenoside Rd], in data set [1], the IC50 was found to be 80.2 ± 33.3 µM.

In the case of `Cc1c(O)c(C)c2c(c1O)C(=O)[C@H](Cc1ccc3c(c1)OCO3)CO2` [Methylophiopogonanone A, methylophiopogonanone A], the IC50 in data set [4] was found to be 16.8 ± 2.6 µM; in [5] it was 11.6 ± 0.7 µM; on human CYP3A4 [6] (10-min NADPH-fortified pre-incubation), 17.4 ± 2.1 µM; against human CYP3A4 [6] (without pre-incubation), 36.5 ± 7 µM. Besides, the “Ratio IC50(+)/IC50(−)” value on human CYP3A4 [6] is given as 0.48. At human CYP3A4 [6], the “Predicted threshold of unbound inhibitor concentration causing a 2-fold AUC increase” value is reported as 45.0 nM. Besides, at human CYP3A4 [7] (30 min incubation, molar ratio metabolized per CYP3A4 inactivated), the partition ratio was 54. Also, at human CYP3A4 [7] (30 min incubation, titration of remaining NFO activity), the turnover number is given as 55. The results for the “apparent KI” value on human CYP3A4 [7] (setting [11]) and at human CYP3A4 [7] (setting [12]) were 9.1 µM and 13.3 ± 5.9 µM, respectively. The kinact on human CYP3A4 [7] (setting [11]) worked out at 0.058 min⁻¹; at human CYP3A4 [7] (setting [12]), 0.068 ± 0.009 min⁻¹. Moreover, the “predicted threshold for causing a 2-fold increase in AUC” value at human CYP3A4 [7] (using inhibition constants (inactivation kinetics)) is 79.7 nM. For the same molecule, on human CYP3A4 [8], the “inhibition of NFO after dialysis” value was “could not be restored”. Also, the “CPR activity before or after dialysis” value in [9] was “not affected”. Moreover, the half-life in data set [2] (rats treated with Qingzao Jiufei decoction (4.6 g/kg)) is 8 to 9 h.

Consider `C[C@@H]1CC[C@@]2(OC1)O[C@H]1C[C@H]3[C@@H]4CC=C5C[C@@H](O)C[C@@H](O[C@@H]6O[C@H](C)[C@H](O)[C@H](O[C@@H]7OC[C@@H](O)[C@H](O)[C@H]7O)[C@H]6O[C@@H]6O[C@@H](C)[C@H](O)[C@@H](O)[C@H]6O)[C@]5(C)[C@H]4CC[C@]3(C)[C@H]1[C@@H]2C` [Ophiopogonin D, ophiopogonin D], for which the IC50 in data set [4] and in data set [5] was more than 100 µM throughout.

On to `CC1(C)CCC[C@](C)([C@H]2CC[C@]3(C)[C@@H]2[C@H](O)C[C@@H]2[C@@]4(C)CC[C@H](O)C(C)(C)[C@@H]4[C@@H](O)C[C@]23C)O1` [Panaxatriol, panaxatriol], for which the IC50 in [1] is more than 100 µM.

Regarding `CC(C)=CCC[C@](C)(O)[C@H]1CC[C@]2(C)[C@@H]1[C@H](O)C[C@@H]1[C@@]3(C)CC[C@H](O)C(C)(C)[C@@H]3[C@@H](O)C[C@]12C` [Protopanaxatriol, protopanaxatriol], the concentration for half-maximal inhibition (IC50) in data set [4] and in [5] was more than 100 µM in each case.

In data set [1], `C[C@@H]1CC[C@@]2(OC1)O[C@H]1C[C@H]3[C@@H]4CC=C5C[C@@H](O)C[C@@H](O)[C@]5(C)[C@H]4CC[C@]3(C)[C@H]1[C@@H]2C` [Ruscogenin, ruscogenin] registered an IC50 of more than 100 µM and an inhibition at 100 µM not above 50%.

Take `COc1cc2c(c(OC)c1OC)-c1c(cc3c(c1OC)OCO3)CC(C)C(C)C2` (centres unmarked) [Schisandrin B]: the IC50 in data set [5] was 8.9 ± 1.4 µM; on human CYP3A4 [6] (setting [13]) it was 1.5 ± 0.2 µM; at human CYP3A4 [6] (setting [14]), 6.1 ± 1.4 µM. In addition, on human CYP3A4 [6], the “Ratio IC50(+)/IC50(−)” value is 0.25. The “Predicted threshold of unbound inhibitor concentration causing a 2-fold AUC increase” value on human CYP3A4 [6] is reported as 7.69 nM. The tmax in [2] (SMS (8 g/kg)-treated rats) is reported as 1.6 h; in [2] (Schisandra Fructus extract (5 g/kg)-treated rats) it was 4.1 h. Moreover, in data set [2] (setting [15]), the half-life is 7 h. The Cmax in [2] is 28.6 nM.

As to `COc1cc2c(c(OC)c1OC)-c1c(cc3c(c1OC)OCO3)C[C@H](C)[C@](C)(O)[C@H]2OC(=O)c1ccccc1` [Schisantherin A, schisantherin A], the concentration for half-maximal inhibition (IC50) on human CYP3A4 [6] (setting [13]) turned out to be 0.06 ± 0.01 µM; at human CYP3A4 [6] (setting [14]), 0.17 ± 0.05 µM. The “Ratio IC50(+)/IC50(−)” value on human CYP3A4 [6] was found to be 0.35. Further, the “Predicted threshold of unbound inhibitor concentration causing a 2-fold AUC increase” value on human CYP3A4 [6] is 0.34 nM. Besides, the “time required for accumulating to reach the steady-state” value in data set [10] was “at least 8 days”. In data set [2] (SMS (8 g/kg)-treated rats), the tmax is recorded as 2.3 h. Moreover, the half-life in [2] (setting [15]) is recorded as 30 h. Further, the Cmax in data set [2] was 7.1 nM.

Usually IC50 stands for the concentration that inhibits the measured activity by half. The inhibition is the percentage by which the read-out fell short of the control. The low end stands for a weak effect, the high end for a strong effect. A word on the kinact: it is the maximal first-order rate at which the target is inactivated. Usually half-life stands for the time needed for the level to fall by half in the phase considered. A word on the Cmax: it is the highest concentration seen after dosing.
